Screens deposited in PubChem by Broad Institute.
E-sel inducer – E-selectin induction on HUVECs | HUVEC E-selectin immunofluorescence imaging; normalized: neutral wells 0, TNF-alpha wells 100 | activation, % at 7.58 µM | hit rate 0.37% among 260,000;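 active means mean E-selectin-positive cell signal at least 10% of the positive control, reached in at least 60% of replicates, without over 20% cell loss; inconclusive means no rule given, readout overlaps actives, possibly toxicity-flagged; inactive means the rest, including those meeting only one limit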
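Test system – human umbilical vein endothelial cells (HUVEC), E-selectin induction · Input – 3,000 HUVEC seeded per well · Buffer or medium – EGM-2, gelatin · Compound dosing – single-point compound dose · Detection – immunofluorescence imaging · Measure – percent E-selectin-positive cells · Controls – TNF-alpha high, DMSO low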
Xi reactivation – X-chromosome reactivation activator; XiGFP mouse fibroblasts, % GFP-positive cells imaging, 3 d; cells co-treated with 5-aza-dC sensitizer; scaled so ellipticine positive control = 100%; activation, % at 7.58 µM; hit rate 0.055% among 360,000;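 active means mean normalized replicate activation at least 10% and every replicate at or above 10%; inconclusive means only one of the two criteria met; inactive means mean below 10% and not all replicates reach 10%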;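 further: 0% = median of on-plate neutral control wells and 100% = ellipticine 6 µM median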
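System: 68-5-11 XiGFP fibroblast line | Buffer or medium: DMEM containing 5-aza-dC | Compound: Single point | Times: Compounds 3 days, fix/stain 15 min at room temperature | Benchmarks: Positive control ellipticine, 6 µM final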
FGF22 binding-1 – shifts melting point of recombinant human FGF22; recombinant FGF22 thermal shift, SYPRO orange fluorescence; percent of sucrose octasulfate shift, DMSO zero; hit rate 1.5% among 340,000; Q9HCT0; activity (Tm shift, normalised), % at 9.99 µM;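 active means mean Tm shift, scaled 0 neutral to 100 positive control, at about 1.3% or above, every replicate too, limit read from the data; inconclusive means no clear call, values can overlap the other calls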
Target sequence (Q9HCT0 whole entry, looked up): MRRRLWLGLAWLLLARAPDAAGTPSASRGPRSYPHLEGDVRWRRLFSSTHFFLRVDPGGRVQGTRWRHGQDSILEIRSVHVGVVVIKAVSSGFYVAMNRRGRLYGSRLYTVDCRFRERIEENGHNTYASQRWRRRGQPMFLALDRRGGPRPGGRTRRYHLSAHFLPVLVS
C2C12 statin – suppression of simvastatin myotoxicity | C2C12 myotubes + simvastatin, ATP luminescence, 48 h; scaled: DMSO 0, geranylgeraniol control 100 | rescue of ATP level, % at 7.49 µM | hit rate 0.78% among 330,000;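 active means mean ATP rescue above about 67%, or every replicate alone reaching that limit, limit read from the data, passing the limit was not always enough; inconclusive means no clear call, values can overlap the other calls; inactive means mean under the limit and some replicate under it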;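 further: myotubes were challenged with 10 µM simvastatin during compound exposure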
DENV2 CPE – DENV2-induced cell death inhibition | DENV2-infected cells, cytopathic effect rescue, plate reader | CPE inhibition, % at 9.99 µM | hit rate 1.7% among 350,000 | AID 651640; in the data active means CPE inhibition above about 20%, passing the limit was not always enough; inconclusive means no clear call, values can overlap the other calls; tested in BHK-21 cells;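 further: 0% = median of neutral control wells and 100% = median of positive control wells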
PglD inh – inhibitors of Campylobacter jejuni PglD acetyltransferase. purified PglD enzyme, DTNB colorimetric CoA detection. inhibition, % at 12.5 µM. hit rate 0.098% among 360,000; in the data active means inhibition above about 16%, passing the limit was not always enough; inconclusive means no clear call, values can overlap the other calls
FGF22 binding-2 – binders of human FGF22 by thermal shift; shares compounds with FGF22 binding-1; thermal shift activity, °C (ΔTm) at 38 µM; hit rate 2% among 1,000; recombinant FGF22 thermal shift, SYPRO orange fluorescence;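 active means fitted rise in melting shift crosses a set limit at or below the top valid dose tested; inconclusive means flat fit at mid-level activity, or a poor quality fit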
FGF22 TSA DP – binders of human FGF22 by thermal shift; shares compounds with FGF22 binding-1; Thermal shift assay, SYPRO orange, melting temperature shift; AID 743017; Tm shift (activity), % at 38 µM; 50 tested, under 10 active;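 active means compounds whose fitted dose curve of melting temperature shift rises past a set threshold within the tested doses; inconclusive means flat curve at moderate activity, or poor curve fit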
TSA no protein – compound-only SYPRO artifact for FGF22 binders. shares compounds with FGF22 binding-1. compound-only SYPRO orange thermal shift counter-screen, no protein. AC50, µM (doses to about 38 µM). hit rate 2% among 1,000;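 active means rising signal whose fitted curve reaches the 0.54 level within the top valid dose, showing a melting point, actives reach about 13 µM in these data; inactive means the rest, including activity in the opposite direction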; further: value is where the raw curve crosses a fixed level and not half-maximal
* = called active by the depositor; i = inactive; ? = inconclusive; nt = no result shown; ! = not confirmed by another sample; [ ] = dose if it differs, or a comment. In the library only some 3.3% were active in any assay of this set; here they are far more common.

SMILES	E-sel inducer	Xi reactivation	FGF22 binding-1	C2C12 statin	DENV2 CPE	PglD inh	FGF22 binding-2	TSA no protein	others
CNC(=O)C[C@@H]1CC[C@H]2[C@H](COc3ccc(NC(=O)c4cnccn4)cc3C(=O)N2C)O1	0	0	0	3	2	0	nt	nt
O=C(Nc1cc(Cl)cc(Cl)c1)N[C@@H]1CC[C@@H](CCNS(=O)(=O)c2cccc(F)c2)O[C@@H]1CO	1	0	2.7*!	3	4	2	-0.31[42 µM]	i	FGF22 TSA DP=0
C[C@@H]1CCCCO[C@H](CN(C)C(=O)Nc2cccc3ccccc23)[C@H](C)CN([C@@H](C)CO)C(=O)c2cc(NC(=O)Nc3cccc4ccccc34)ccc2O1	0	0	0	nt	-14	-3	nt	nt
C[C@H](CO)N1C[C@H](C)[C@H](CN(C)C)Oc2cc(-c3cncnc3)ccc2S1(=O)=O	0	0	0	3	0	-1	nt	nt
c1ccc(-c2cc3nc(NCc4ccc5c(c4)OCO5)ccn3n2)cc1	nt	0	35*	-3	10	2	0.1	i
C[C@@H]1CN([C@H](C)CO)C(=O)c2cc(NS(=O)(=O)c3ccc(Cl)cc3)ccc2O[C@@H](C)CCCCO[C@H]1CN(C)Cc1ccc(Cl)c(Cl)c1	0	0	-1	nt	-9	9	nt	nt
CC(C)C#Cc1ccc([C@H]2[C@@H](CO)N3C(=O)CN(C(=O)C4CCCCC4)C[C@@H]23)cc1	0	0	1.9*	nt	?	nt	0.24	i
O=C(N[C@@H]1CC[C@H](CCNS(=O)(=O)c2ccc(F)cc2)O[C@@H]1CO)C1CCCC1	-1	0	0	0	-6	-2	nt	nt
O=C(COC(=O)CSc1ccc([N+](=O)[O-])cc1)NCCC1=CCCCC1	-2	0	5.5*	0	2	-3	0.16	i
COc1cccc(NC(=O)N[C@@H]2C=C[C@@H](CC(=O)N3CCN(C)CC3)O[C@@H]2CO)c1	1	0	nt	nt	-3	nt	nt	nt
O=C(Cn1[nH]c(=O)c2ccccc2c1=O)Nc1cccnc1	0	0	2.2*	nt	17	nt	0.082	i
O=C(NCC[C@H]1CC[C@@H](NC(=O)C2CCOCC2)[C@H](CO)O1)Nc1ccc(Cl)cc1	0	0	1.7*	-13	14	9	-0.092[42 µM]	i
Cc1cc(C(=O)N/N=C/c2c[nH]c3ccccc23)cs1	2	1	2.7*	nt	10	nt	nt	i	FGF22 TSA DP=0
Cc1ccc(Cn2c3ccccc3c3cn[nH]c(=O)c32)cc1	0	0	0	36	1	3	nt	nt
Cc1cc(C(=O)NN=C2CCCC2)c2ccccc2n1	nt	0	0	23	-5	-4	nt	nt
O=C(NN=Cc1ccc(O)cc1)c1ccccc1NS(=O)(=O)c1cccs1	1	0	1.8*	9	9	-4	0.025	i
CC(=O)c1sc(NC(=O)c2cc(=O)c3ccccc3o2)nc1C	nt	0	5.1*	0	5	3	-0.077	i
C[C@H](CO)N1C[C@H](C)[C@H](CN(C)Cc2ccc(C(=O)O)cc2)Oc2ccc(NC(=O)Nc3ccc(F)cc3)cc2CC1=O	-6	0	0	9	4	5	nt	nt
COc1ccccc1C(=O)Nc1ccc(N2CCN(C(C)=O)CC2)cc1	0	0	42	nt	nt	nt	nt	nt
CO[C@@H]1CN(C)C(=O)c2ccc(NS(=O)(=O)c3cccc(F)c3)cc2OC[C@H](C)N(C(=O)Cc2cccnc2)C[C@H]1C	0	0	0	nt	-1	nt	nt	nt
Cc1[nH]c2ccc(C(=O)OCC(=O)Nc3cccc(S(N)(=O)=O)c3)cc2c1C	0	3	1.6*	2	11	-2	nt	i	FGF22 TSA DP=0
CCN1C(=O)C(CC(=O)Nc2ccc(OC)cc2)N(CCc2ccc(OC)cc2)C1=S (configuration not stated)	nt	0	1.6*	nt	-3	nt	0.12	i
CC(=O)Nc1cccc2c1O[C@@H](CN(C)C)[C@@H](C)CN(C)C2=O	nt	0	nt	nt	nt	nt	nt	nt
COCC(=O)N1C[C@@H]2[C@H](c3ccccc31)[C@H](CO)N2C(=O)c1ccccc1F	0	0	1.7*	10	-1	1	-0.17[42 µM]	i
CN1CCN(c2ccc(NC(=O)c3ccc(Br)o3)cc2)CC1	0	0	0	8	-5	1	nt	nt
SMILES	E-sel inducer	Xi reactivation	FGF22 binding-1	C2C12 statin	DENV2 CPE	PglD inh	FGF22 binding-2	TSA no protein	others
CC1(C(=O)NS(=O)(=O)c2cccc(Cl)c2)CCN1C(=O)Cc1ccc(-c2ccccc2)cc1 (configuration not stated)	0	0	1.9*	6	-6	5	0.083	i
CN(C)CCCN1C(=O)c2cccc3c(Br)ccc(c23)C1=O	nt	0	1	nt	7	nt	nt	nt
COc1ccccc1-c1cccc(-c2nc(C(=O)NCc3ccncc3)cc3c2[C@@H](CCO)N([S@](=O)C(C)(C)C)C3)c1	1	0	24*	-14	-3	1	0.11	i
Cc1ccc(CN2CCN(CCCc3ccccc3)CC2CCO)cc1 (configuration not stated)	5	0	0	6	2	-3	nt	nt
NC(=O)c1cccnc1Nc1ccccc1F	1	0	1.4*	nt	-5	nt	0.11	i
Cc1ccccc1S(=O)(=O)NCC[C@@H]1CC[C@@H](NC(=O)Nc2cccc(Cl)c2)[C@@H](CO)O1	1	0	1.3*	-31	?	7	-0.071[42 µM]	i
O=S(=O)(Nc1cc(Cl)ccc1-n1cncn1)c1ccc(F)cc1	1	0	1.5*	-6	1	-3	-0.013	i
COc1ccc(S(=O)(=O)Nc2ccc3c(c2)C(=O)N([C@H](C)CO)C[C@@H](C)[C@H](CN(C)Cc2ccc4c(c2)OCO4)OCCCC[C@@H](C)O3)cc1	1	0	0	-66	3	0	nt	nt
COc1ccc(-c2ccc([C@H]3[C@@H](CO)N4CCCCN(C(=O)c5ccc6c(c5)OCO6)C[C@H]34)cc2)cc1	0	0	1.3*	8	-21	5	0.02	i
Cc1ccc(C)c(NC(=O)Cn2nnc(C(=O)NCc3ccco3)c2N)c1	nt	0	0	10	-2	-3	nt	nt
C=CCC1c2cccc(C(=O)O)c2C(=O)N1c1cccc(OC)c1 (configuration not stated)	1	0	18*	nt	-2	6	0.13	i
